High-throughput results (PubChem BioAssay)
Only some compounds are listed: those with a hit (about 2.4% of all), similar ones and a draw of the others.
PGE2 EP2 inh: inhibitors of human EP2 prostaglandin E2 receptor; inhibition, % at 25 µM; AID 1422; C6 glioma cells expressing human EP2, cAMP TR-FRET; cells stimulated with saturating PGE2; actives 0.52% (n = 260,000);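 active means percent inhibition above 40 after rounding to a whole number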;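 further: rat C6 glioma host cells with rolipram phosphodiesterase inhibitor present; the protocol text gives 20 µM as final concentration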
Target sequence (P43116 whole entry, looked up): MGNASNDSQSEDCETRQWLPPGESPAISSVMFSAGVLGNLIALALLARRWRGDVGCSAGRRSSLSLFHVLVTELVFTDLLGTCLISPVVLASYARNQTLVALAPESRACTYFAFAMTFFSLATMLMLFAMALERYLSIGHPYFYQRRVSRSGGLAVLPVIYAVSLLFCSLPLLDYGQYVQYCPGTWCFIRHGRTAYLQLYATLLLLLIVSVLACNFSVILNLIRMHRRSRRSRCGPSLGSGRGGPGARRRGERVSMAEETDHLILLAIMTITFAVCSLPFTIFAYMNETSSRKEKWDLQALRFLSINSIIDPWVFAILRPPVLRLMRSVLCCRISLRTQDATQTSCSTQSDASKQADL
MT stabilize HCS: stabilizes microtubules in HeLa cells | HeLa tubulin immunostaining HCS, 24 h; share of cells brighter than vehicle mean+2SD | % tubulin-high responders, % at 10 µM | actives 0.83% (n = 200,000) | AID 2205;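 active means plate Z-score above 3 for both tubulin-high and condensed-nucleus cell shares, with cell loss under 80%, at 10 µM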;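 further: anti alpha tubulin signal scored within the nucleus-defined area of each cell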
TbHK1 inh: T. brucei hexokinase 1 inhibition | recombinant TbHK1, G6PDH-coupled NADH A340 | actives 0.11% (n = 220,000) | AID 1430 | inhibition, % at 10 µM;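 active means inhibition of 50% or more in the single-dose primary screen; inactive means inhibition below 50%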
Efa HMGR inh: E. faecalis class II HMG-CoA reductase inhibition; purified E. faecalis HMGR, NADPH absorbance 340 nm kinetic; inhibition, % at 10 µM; actives 0.41% (n = 190,000); AID 1066;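 active means inhibition above a set limit, the median over all tested compounds plus 3 SD, cut at about 9.5% in these data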;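 further: enzyme runs in reverse so mevalonate oxidation gives rising NADPH absorbance; 0% = complete reaction with DMSO and 100% = background rate lacking mevalonate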
EP2 mod: modulates human prostaglandin E2 receptor EP2 signaling; P43116; EP2-expressing cells, cAMP HTRF FRET, PGE2 co-stimulation; induction, % at 25 µM; actives 0.83% (n = 260,000); AID 940;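 active means compounds whose cAMP rise, as percent of the full-agonist control response, exceeds 60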;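 further: rat C6 glioma line stably carrying human EP2 under a CMV promoter; the protocol text gives 20 µM as final concentration; 100% = response of wells given 1 µM PGE2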
bCat nuc transl: alters nuclear translocation of beta-catenin in HeLa cells. immunofluorescence imaging. actives 0.3% (n = 190,000). nuclear translocation activity, % at 5 µM;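 active means nuclear translocation activity above 50% at 5 µM, with a well cell count of 50 or more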;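 further: per-cell ratio of nuclear to cytoplasmic median beta-catenin stain intensity; plate controls were DMSO negative control for no effect and GSK-3 inhibitor IX positive control for full effect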
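Test system: HeLa cells, endogenous beta-catenin; Compound: single 5 µM dose plus 0.02–20 µM confirmation series; Times: compound exposure 24 h at 37°C; Signal: fluorescence imaging of beta-catenin antibody stain plus DAPI; Read-out: % activation, nuclear-to-cytoplasmic median beta-catenin signal ratio per cell.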
Starred values were filed as active, the others as inactive; x = not tested or not shown; ! = not active in a repeat.

SMILES	PGE2 EP2 inh	MT stabilize HCS	TbHK1 inh	Efa HMGR inh	EP2 mod	bCat nuc transl
CN1C=CC=C/C1=C1/SC(=S)N(Cc2ccccc2)C1=O	7	1	-10	0	-27	x
CN(C)C[C@@H](O)c1ccc(Cl)c2ccccc12	47*	x	x	x	-26	x
Cc1ccc(Cl)cc1NC(=O)C1CCN(C(=O)c2cccs2)CC1	12	x	x	x	-31	x
CCC(c1nnnn1C1CCCCC1)N(Cc1ccc(C)cc1)Cc1cc2cccc(C)c2[nH]c1=O (stereo not given)	9	x	x	x	66*	x
Cc1ccc(CN(CCCn2ccnc2)Cc2c(F)cccc2F)o1	5	x	x	x	21	x
Cc1cc(C2(c3ccc(O)c(C)c3)OC(=O)c3ccccc32)ccc1O	9	2	-8	0	60	-1
O=C1NC2=C(C(=O)N(CC3CCCO3)C2)C(c2ccc(Cl)c(Cl)c2)N1 (stereo not given)	-1	x	x	x	-29	x
CCOC(=O)c1c(N)sc(C(=O)OC)c1C	4	1	-7	2	5	0
O=C(Nc1ccccc1N1CCCCC1)c1ccc(-c2ccc(Cl)cc2)o1	5	29*	-19	4	15	64*
CCC(CO)NCc1sccc1C (stereo not given)	3	3	-5	10*	16	0
COc1cc(C2C(C#N)=C(N)Oc3cc4c(cc32)OCO4)cc(OC)c1OC (stereo not given)	0	9	-4	-6	33	51*
CC(=O)Oc1ccc(N2C(=O)C3C4C=CC(CO)(O4)C3C2=O)cc1 (stereo not given)	17	1	0	-2	-1	x
CC(=O)NC1=C(C#N)C(c2ccccc2)c2c(ccc3ccccc23)O1 (stereo not given)	11	43*	-9	-6	40	58*
O=C(Cn1nc2c3ccccc3nc(C3CC3)n2c1=O)NCc1cccs1	11	x	x	x	-12	x
Cc1ccc(CN(CCCn2ccnc2)Cc2ccsc2)o1	3	x	x	x	15	x
O=C(NCc1cccnc1)c1ccc(-c2ccc(Cl)cc2)o1	13	3	-4	2	-42	1
CC(C)(C)c1ccc(C(=O)Nc2cccc(NC(=O)c3cccnc3)c2)cc1	36	x	x	x	-121	x
O=C(Nc1ccccc1-c1nc2ccccc2o1)c1ccc2c(c1)OCCO2	x	15*	-19	x	x	x
Nc1nc(/C=C/c2c[nH]c3ccccc23)nc(-c2ccccc2O)n1	91*	x	x	x	-117	x
CCC(=O)Nc1nonc1-c1nc2ccccc2n1Cc1cccc2ccccc12	9	13	-7	-7	30	101*
COc1ccccc1-c1cc(C(=O)NCCc2ccccc2)no1	7	21*	-10	2	-24	x
CCOC(=O)c1[nH]c(C)c(CN(C(C)=O)c2ccc(OCC)cc2)c1C	14	20*	8	-2	25	5
CCc1ccc2nc(SCC(=O)c3ccc4c(c3)OCCO4)c(C#N)cc2c1	8	x	x	x	-50	x
COc1ccc(S(=O)(=O)N(CCc2cccc(C)c2)Cc2cc3cc(C)ccc3[nH]c2=O)cc1	7	x	x	x	33	x
CCC(NC(C)C)C(O)c1ccc(O)c2[nH]c(=O)ccc12 (stereo not given)	12	3	-21	-7	78*	x
SMILES	PGE2 EP2 inh	MT stabilize HCS	TbHK1 inh	Efa HMGR inh	EP2 mod	bCat nuc transl
CCOC(=O)Nc1ccc2c(c1)N(C(=O)OC)c1ccccc1CC2	6	34*	7	-1	-7	16
Cc1ccc(C)c2[nH]c(=O)c(CN(CCN(C)C)C(=S)Nc3ccc(F)cc3)cc12	16	x	x	x	-61	x
COc1cccc(C(c2nnnn2C(C)(C)C)N2CCN(c3ccccc3)CC2)c1OC (stereo not given)	7	x	x	x	9	x
CNC(=O)c1cc2c(=O)n3ccccc3nc2n(C2CCCCC2)c1=N	7	x	x	x	-5	x
CC(C)c1nc2sc3c(=O)[nH]cnc3c2c2c1CCCC2	9	x	-18	x	43	1
COc1ccc(Cc2ccc3[nH]c(=O)cc(C)c3c2)cc1S(=O)(=O)O	40*	x	x	x	20	x
